Laboratory results published in ChEMBL document CHEMBL1147097, “Trioxaquines are new antimalarial agents active on all erythrocytic forms, including gametocytes” (Antimicrob Agents Chemother, 2007).

Assays:
[1] = Cytotoxicity against human HCT cells assessed as [3H]thymidine incorporation; assay type: cell-based
Outline: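 HCT human colorectal tumour cells grown with 10% fetal calf serum and harvested with 0.05% trypsin-EDTA. Plated at 15 × 10^3 cells/well with drug dilutions.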

[2] = test system: Plasmodium yoelii nigeriensis; assay: Antimalarial activity against Plasmodium yoelii nigeriensis infected subcutaneously dosed mice (Mus musculus); assay type: functional; settings: for ED50 / ED90: Plasmodium yoelii, sc
Outline: (§1)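 Four-day suppressive test with P. yoelii nigeriensis: infected mice given drug once daily for four consecutive days p.o. or s.c. (DMSO vehicle, chloroquine in 0.9% NaCl). Parasitemia compared with untreated controls. Cure was defined as no parasites detected after 60 days, with CD50 taken as the dose curing 50% of mice.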

[3] = Ratio of IC50 for HCT cells to IC50 for Plasmodium falciparum; assay type: functional
Plasmodium falciparum [4] = assay: Antimalarial activity against chloroquine-sensitive Plasmodium falciparum Nigeria; assay type: functional, organism-based, Nigerian
Outline: (§2)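 Asexual P. falciparum grown in culture at 37°C under 5% CO2 and exposed to drug dilutions for 48 h. Growth inhibition measured by radioactive micromethod. IC50 read graphically from concentration vs % growth inhibition; mean of at least three independent experiments.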

Plasmodium falciparum [5] = assay: Antimalarial activity against chloroquine-resistant Plasmodium falciparum FcB1; assay type: functional, organism-based; outline: as §2
[6] = test system: Plasmodium vinckei petteri; assay: Antimalarial activity against Plasmodium vinckei petteri infected intraperitoneally dosed Swiss Albino mice (Mus musculus); assay type: functional
Outline: (§3)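 Four-day suppressive test: groups of five female Swiss albino mice infected i.p. on day 0 with 2 × 10^7 parasitized red cells, then dosed once daily for 4 days (i.p., p.o. or s.c.; DMSO vehicle, chloroquine in 0.9% NaCl). Parasitemia read on day 4 vs untreated controls; ED50/ED90 as % growth inhibition; CD50/CD90 = cure (no parasites at 60 days).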

[7] = test system: Plasmodium vinckei petteri; assay: Antimalarial activity against Plasmodium vinckei petteri infected orally dosed Swiss Albino mice (Mus musculus); assay type: functional; settings: for ED50 / ED90: Plasmodium vinckei, po; outline: as §3
[8] = test system: Plasmodium vinckei petteri; assay: Antimalarial activity against Plasmodium vinckei petteri infected subcutaneously dosed Swiss Albino mice (Mus musculus); assay type: functional; settings: for ED50 / ED90: Plasmodium vinckei, sc; outline: as §3
[9] = test system: Plasmodium yoelii nigeriensis; assay: Antimalarial activity against Plasmodium yoelii nigeriensis infected mice (Mus musculus) by oral dose; assay type: functional; outline: as §1
Plasmodium falciparum [10] = assay: Antimalarial activity against chloroquine-resistant Plasmodium falciparum W2 gametocytes (stage 2 & 3); assay type: functional, organism-based
Outline: (§4)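 W2 gametocyte cultures treated with 50 mM N-acetyl-D-glucosamine for 3 or 5 days to remove asexual forms. Young (7-day) or old (13-day) cultures exposed to drug dilutions for 48 h. Giemsa thin films made and gametocytes counted per 6,000–10,000 erythrocytes. Mean of three independent experiments.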

Plasmodium falciparum [11] = assay: Antimalarial activity against chloroquine-resistant Plasmodium falciparum W2 gametocytes (stage 4 & 5); assay type: functional, organism-based; outline: as §4
Plasmodium falciparum [12] = assay: Antimalarial activity against chloroquine-resistant Plasmodium falciparum W2 asexual […]; assay type: functional, organism-based
Mus musculus [13] = assay: Toxicity against intraperitoneally dosed Swiss mouse; assay type: organism-based; settings: in vivo, ip
Outline: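 Acute toxicity: noninfected Swiss mice (two to five per dose) given a single i.p. injection. LD50 is the dose killing 50% of mice within 60 days.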

Plasmodium falciparum [14] = assay: Growth inhibition after 6 hrs in chloroquine-resistant Plasmodium falciparum FcB1; assay type: functional, organism-based; settings: FcB1, 6 h
Outline: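 Plasmion-synchronized FcB1 parasites plated at ring stage and exposed to drug during successive 6-h windows of the erythrocytic cycle (one plate per period). Artemisinin tested at 7, 14, 28 nM; chloroquine at 120, 163, 232 nM; trioxaquine at 11.5, 23, 46 nM. Dilutions prepared daily.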

Plasmodium falciparum [15] = assay: Antimalarial activity against chloroquine-sensitive Plasmodium falciparum F32; assay type: functional, organism-based; outline: as §2
Plasmodium falciparum [16] = assay: Antimalarial activity against chloroquine-resistant Plasmodium falciparum FcM29; assay type: functional, organism-based; outline: as §2
Mus musculus [17] = assay: Toxicity against Plasmodium vinckei petteri infected mice (Mus musculus) at 50 mg/kg, perorally after 4 days; assay type: organism-based; design: dose 50 mg/kg, route oral; settings: in vivo, po, 96 h
Outline: (§5)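 Subacute toxicity: P. vinckei petteri-infected mice dosed on four consecutive days (day 0–3) at 10, 25 or 50 mg/kg/day p.o., i.p. or s.c. Five mice per dose and route.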

Mus musculus [18] = assay: Toxicity against Plasmodium vinckei petteri infected mice (Mus musculus) at 25 mg/kg, intraperitoneally after 4 days; assay type: organism-based; design: dose 25 mg/kg, route intraperitoneal; settings: in vivo, ip, 96 h; outline: as §5
[19] = Ratio of LD50 for Swiss mice (Mus musculus) to ED50 for Plasmodium vinckei petteri infected mice (Mus musculus); assay type: functional
Outline: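 Therapeutic index: LD50 (healthy Swiss mice, observed 60 days) divided by ED50 from the 4-day P. vinckei petteri suppressive test.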

Q: For `CCN(CC)CCCC(C)Nc1ccnc2cc(Cl)ccc12` (centres undefined) [CHLOROQUINE], which IC50 [1] is on record?
A: Its IC50 is 50 µM.

Q: And the CD50 [2]?
A: Its CD50 is 3 mg/kg/day.

Q: What about the CD90 [2] of the same compound?
A: The CD90 was 5 mg/kg/day.

Q: And the ED50 [2]?
A: Its ED50 is 3 mg/kg/day.

Q: And the ED90 [2]?
A: The ED90 was 5 mg/kg/day.

Q: What does the source list for `CC(C)C1=C[C@H]2OC3(CCC(NCCNc4ccnc5cc(Cl)ccc45)CC3)OO[C@@]2(C)CC1.O=C(O)CC(O)(CC(=O)O)C(=O)O` (stereo in doubt; form 5)?
A: Ratio IC50 [3]: 130; IC50 (Plasmodium falciparum [4]): 0.023 µM; IC50 (Plasmodium falciparum [5]): 0.005 µM; IC50 [1]: 3 µM; CD50 [6]: 12 mg/kg/day; CD90 [6]: >20 mg/kg/day; CD50 [7]: >25 mg/kg/day; CD90 [7]: >25 mg/kg/day; ED50 [7]: 17 mg/kg/day; ED90 [7]: 23 mg/kg/day; CD50 [8]: >10 mg/kg/day; CD90 [8]: >10 mg/kg/day; ED50 [8]: 2.8 mg/kg/day; ED90 [8]: 8 mg/kg/day; CD50 [9]: 22 mg/kg/day; CD90 [9]: 24 mg/kg/day; ED50 ([9]; Plasmodium yoelii, po): 15 mg/kg/day; ED90 ([9]; Plasmodium yoelii, po): 23 mg/kg/day; CD50 [2]: 3 mg/kg/day; CD90 [2]: 12 mg/kg/day; ED50 [2]: 2 mg/kg/day; ED90 [2]: 5 mg/kg/day; IC50 (Plasmodium falciparum [10]): 0.069 µM; IC50 (Plasmodium falciparum [11]): 0.067 µM; IC50 (Plasmodium falciparum [12]): 0.028 µM; LD50 (Mus musculus [13]): 70 mg/kg/day; IC50 (Plasmodium falciparum [14]): 0.018 µM

Q: Which results are given for `CC(C)C1=C[C@H]2OC3(CCC(NCCNc4ccnc5cc(Cl)ccc45)CC3)OO[C@@]2(C)CC1.O=C(O)CC(O)(CC(=O)O)C(=O)O` (stereo in doubt; form 10)?
A: CD50 [6]: 7 mg/kg/day; ED50 [6]: 7 mg/kg/day; ED90 [6]: 2.5 mg/kg/day

Q: Which IC50 (Plasmodium falciparum [15]) does the source give for `CC(C)C1=C[C@H]2OC3(CCC(NCCNc4ccnc5cc(Cl)ccc45)CC3)OO[C@@]2(C)CC1.O=[N+]([O-])O` (some centres undefined) here?
A: The IC50 was 0.025 µM.

Q: And the IC50 (Plasmodium falciparum [5])?
A: Its IC50 is 0.021 µM.

Q: What about the IC50 (Plasmodium falciparum [16]) of the same compound?
A: The IC50 was 0.016 µM.

Q: What about the CD50 [6] of the same compound?
A: The CD50 was 3 mg/kg/day.

Q: What about the CD90 [6] of the same compound?
A: The CD90 was 9 mg/kg/day.

Q: What about the ED50 ([6]; Plasmodium vinckei, ip, read-out: ED50) of the same compound?
A: The ED50 was 0.7 mg/kg/day.

Q: What about the ED90 ([6]; Plasmodium vinckei, ip, read-out: ED90) of the same compound?
A: The ED90 was 8 mg/kg/day.

Q: What about the CD50 [7] of the same compound?
A: Its CD50 is 24 mg/kg/day.

Q: And the CD90 [7]?
A: Its CD90 is 46 mg/kg/day.

Q: And the ED50 [7]?
A: Its ED50 is 16 mg/kg/day.

Q: And the ED90 [7]?
A: The ED90 was 34 mg/kg/day.

Q: What about the CD50 [8] of the same compound?
A: The CD50 was 3 mg/kg/day.

Q: And the CD90 [8]?
A: The CD90 was 8 mg/kg/day.

Q: And the ED50 [8]?
A: The ED50 was 2 mg/kg/day.

Q: What about the ED90 [8] of the same compound?
A: The ED90 was 6 mg/kg/day.

Q: What about the LD50 (Mus musculus [13]) of the same compound?
A: The LD50 was 70 mg/kg/day.

Q: And the Activity (Mus musculus [17])?
A: Its Activity is “Non-toxic”.

Q: And the Activity (Mus musculus [18])?
A: Its Activity is “Non-toxic”.

Q: With `CC(C)C1=C[C@H]2OC3(CCC(NCCNc4ccnc5cc(Cl)ccc45)CC3)OO[C@@]2(C)CC1` (stereo in doubt; form 4) as the compound, how does the IC50 (Plasmodium falciparum [5]) read?
A: The IC50 was 0.043 µM.

Q: And the IC50 (Plasmodium falciparum [16])?
A: Its IC50 is 0.019 µM.

Q: Which results are given for `CC(C)C1=C[C@H]2OC3(CCC(NCCNc4ccnc5cc(Cl)ccc45)CC3)OO[C@@]2(C)CC1.O=C(O)CC(O)(CC(=O)O)C(=O)O` (stereo in doubt; form 9)?
A: ED50 [6]: 3 mg/kg/day; ED90 [6]: 8 mg/kg/day

Q: Which IC50 (Plasmodium falciparum [5]) does the source give for `CC(C)C1=C[C@H]2OC3(CCC(NCCNc4ccnc5cc(Cl)ccc45)CC3)OO[C@@]2(C)CC1` (stereo in doubt; form 1) here?
A: Its IC50 is 0.049 µM.

Q: What about the IC50 (Plasmodium falciparum [16]) of the same compound?
A: The IC50 was 0.029 µM.

Q: For `CC(C)C1=C[C@H]2OC3(CCC(NCCNc4ccnc5cc(Cl)ccc45)CC3)OO[C@@]2(C)CC1` (stereo in doubt; form 6) [TRIOXAQUINE 3], which IC50 (Plasmodium falciparum [15]) is on record?
A: The IC50 was 0.018 µM.

Q: What about the IC50 (Plasmodium falciparum [4]) of the same compound?
A: Its IC50 is 0.018 µM.

Q: And the IC50 (Plasmodium falciparum [5])?
A: Its IC50 is 0.026 µM.

Q: And the IC50 (Plasmodium falciparum [16])?
A: The IC50 was 0.018 µM.

Q: For `CC(C)C1=C[C@H]2OC3(CCC(NCCNc4ccnc5cc(Cl)ccc45)CC3)OO[C@@]2(C)CC1` (stereo in doubt; form 3), which IC50 (Plasmodium falciparum [5]) is on record?
A: Its IC50 is 0.047 µM.

Q: What about the IC50 (Plasmodium falciparum [16]) of the same compound?
A: Its IC50 is 0.023 µM.

Q: Which Ratio LD50/ED50 [19] does the source give for `CC(C)C1=C[C@H]2OC3(CCC(NCCNc4ccnc5cc(Cl)ccc45)CC3)OO[C@@]2(C)CC1` (stereo in doubt; form 5) here?
A: Its Ratio LD50/ED50 is 23.

Q: Which results are given for `CC(C)C1=C[C@H]2OC3(CCC(NCCNc4ccnc5cc(Cl)ccc45)CC3)OO[C@@]2(C)CC1` (stereo in doubt; form 8) [TRIOXAQUINE 3]?
A: IC50 (Plasmodium falciparum [15]): 0.011 µM; IC50 (Plasmodium falciparum [5]): 0.008 µM; IC50 (Plasmodium falciparum [16]): 0.012 µM
